Assays:
Cytochrome P450 2C19 = Cytochrome P450 2C19 (Homo sapiens, UniProt P33261); test: Inhibition of CYP2C19 (unknown origin); type: ADME
[1] = Protein binding in rhesus monkey plasma assessed as unbound fraction at 1 mg/kg, po or 0.5 mg/kg, iv; type: ADME, organism-based, Macaca mulatta; conditions: read-out: PPB
[2] = Half life in dog at 1 mg/kg, po or 0.5 mg/kg, iv; type: ADME, organism-based, Canis lupus familiaris; conditions: in vivo
Outline: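 Single-dose PK at 1 mg/kg po and 0.5 mg/kg iv. Mouse clearance is from blood; dog and rhesus clearance is from plasma. Mouse vehicle, both routes: DMSO:PEG400:water (5:40:55, v/v/v). Dog and monkey iv vehicle: PEG200:12%HPCD:water (30:12:58 v/v/v). Dog and monkey po vehicle: Imwitor:Tween (1:1 w/w).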

[3] = Drug recovery in fasted bile-duct cannulated Sprague-Dawley rat urine assessed as metabolically unchanged parent compound at 5 mg/kg, po using [3H]-labeled compound measured after 48 hrs; type: ADME, organism-based; conditions: in vivo
[4] = Cmax in Sprague-Dawley rat at 5 mg/kg, po administered as single dose measured at 6 hrs; type: ADME, organism-based; parameters: route oral, dose 5 mg/kg, time 6 hrs; conditions: in vivo
[5] = Volume of distribution at steady state in rhesus monkey at 1 mg/kg, po or 0.5 mg/kg, iv; type: ADME, organism-based, Macaca mulatta; conditions: in vivo, read-out: Vdss
Outline: (§1)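 Dog and rhesus monkey dosed 1 mg/kg po and 0.5 mg/kg iv. The iv vehicle was PEG200:12%HPCD:water (30:12:58 v/v/v); the po vehicle was Imwitor:Tween (1:1 w/w). Clearance was measured in plasma. Protein binding was measured in 100% serum.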

[6] = Oral bioavailability in rat at 2 mg/kg; type: ADME, organism-based; conditions: in vivo
[7] = Volume of distribution at steady state in C57BL/6J mouse at 1 mg/kg, po or 0.5 mg/kg, iv; type: ADME, organism-based; conditions: in vivo, read-out: Vdss
Outline: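 C57BL/6J mice dosed 1 mg/kg po and 0.5 mg/kg iv, both in DMSO:PEG400:water (5:40:55, v/v/v).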

[8] = Half life in rat at 2 mg/kg, po or 1 mg/kg, iv; type: ADME, organism-based; conditions: in vivo
[9] = Cmax in Sprague-Dawley rat at 1.5 mg/kg, po administered as single dose measured at 6 hrs; type: ADME, organism-based; parameters: route oral, time 6 hrs, dose 1.5 mg/kg; conditions: in vivo
[10] = Metabolic stability in monkey liver microsomes assessed as metabolic turnover at 10 uM measured after 60 mins in presence of NADPH; type: ADME, Macaca mulatta, Microsome; conditions: rhesus monkey, read-out: Drug metabolism
Outline: (§2)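 Tritiated compound incubated with rat or monkey liver microsomes supplemented with NADPH; metabolic turnover monitored.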

[11] = Drug recovery in fasted bile-duct cannulated Sprague-Dawley rat bile at 5 mg/kg, po using [3H]-labeled compound measured after 48 hrs; type: ADME, organism-based; conditions: in vivo
[12] = Drug recovery in fasted bile-duct cannulated Sprague-Dawley rat bile assessed as metabolically unchanged parent compound at 5 mg/kg, po using [3H]-labeled compound measured after 48 hrs; type: ADME, organism-based; conditions: in vivo
[13] = Drug recovery in fasted bile-duct cannulated Sprague-Dawley rat feces at 5 mg/kg, po using [3H]-labeled compound measured after 48 hrs; type: ADME, organism-based; conditions: in vivo
[14] = Oral bioavailability in dog at 1 mg/kg; type: ADME, organism-based, Canis lupus familiaris; conditions: in vivo; outline: as §1
[15] = In vivo inhibition of HIF-PHD2 in C57BL/6 mouse assessed as serum erythropoietin level at 50 mg/kg, iv measured after 4 hrs; type: functional
Outline: (§3)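 Mouse pharmacodynamic EPO assay (MoPED). Compound dosed iv; serum EPO measured 4 hr after dosing and reported in pg/mL. Minimum effective dose is the lowest dose giving EPO elevation.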

[16] = In vivo inhibition of HIF-PHD2 in C57BL/6 mouse assessed as serum erythropoietin level at 1.5 mg/kg, iv measured after 4 hrs; type: functional; outline: as §3
[17] = Drug metabolism in human liver microsomes assessed as O-demethylated metabolite formation; type: ADME, Microsome
[18] = Drug metabolism in rat liver microsomes assessed as O-demethylated metabolite formation; type: ADME, Microsome
[19] = Volume of distribution at steady state in dog at 1 mg/kg, po or 0.5 mg/kg, iv; type: ADME, organism-based, Canis lupus familiaris; conditions: in vivo, read-out: Vdss; outline: as §1
[20] = Metabolic stability in rat liver microsomes assessed as metabolic turnover at 10 uM measured after 60 mins in presence of NADPH; type: ADME, Microsome; conditions: read-out: Drug metabolism; outline: as §2
[21] = Drug metabolism in fasted bile-duct cannulated Sprague-Dawley rat urine assessed as oxidation of parent compound causing metabolite formation at 5 mg/kg, po using [3H]-labeled compound measured after 48 hrs; type: ADME, organism-based; conditions: in vivo
Cytochrome P450 2C9 = Cytochrome P450 2C9 (Homo sapiens, UniProt P11712); test: Inhibition of CYP2C9 (unknown origin); type: ADME
[22] = Plasma clearance in rat at 2 mg/kg, po or 1 mg/kg, iv; type: ADME, organism-based
[23] = Toxicity in Sprague-Dawley rat assessed as change in hemoglobin levels at 1.5 mg/kg, po QD administered for 4 weeks and measured post last dose; type: organism-based; conditions: in vivo, 672 h
[24] = In vivo inhibition of HIF-PHD2 in C57BL/6 mouse assessed as serum erythropoietin level at 5 mg/kg, iv measured after 4 hrs; type: functional; outline: as §3
Cytochrome P450 2B6 = biological target: T1, Cytochrome P450 2B6 (Homo sapiens, UniProt P20813); test: Inhibition of CYP2B6 (unknown origin); type: ADME
T1 sequence (P20813 whole entry): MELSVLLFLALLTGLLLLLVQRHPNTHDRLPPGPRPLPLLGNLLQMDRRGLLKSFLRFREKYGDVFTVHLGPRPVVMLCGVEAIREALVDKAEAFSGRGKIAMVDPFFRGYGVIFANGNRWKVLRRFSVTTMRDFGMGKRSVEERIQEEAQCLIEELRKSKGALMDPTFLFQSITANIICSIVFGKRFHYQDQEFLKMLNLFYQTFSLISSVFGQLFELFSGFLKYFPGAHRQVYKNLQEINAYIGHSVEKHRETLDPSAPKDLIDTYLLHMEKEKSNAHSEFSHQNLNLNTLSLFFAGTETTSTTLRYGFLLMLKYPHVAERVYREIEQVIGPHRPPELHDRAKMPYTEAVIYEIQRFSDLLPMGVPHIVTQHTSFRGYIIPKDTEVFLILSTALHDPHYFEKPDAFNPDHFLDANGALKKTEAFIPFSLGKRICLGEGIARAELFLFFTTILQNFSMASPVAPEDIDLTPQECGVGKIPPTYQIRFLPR

[25] = In vivo inhibition of HIF-PHD2 in C57BL/6 mouse assessed as serum erythropoietin level at 100 mg/kg, iv measured after 4 hrs; type: functional; outline: as §3
[26] = Plasma clearance in dog at 1 mg/kg, po or 0.5 mg/kg, iv; type: ADME, organism-based, Canis lupus familiaris; outline: as §1
[27] = Volume of distribution at steady state in rat at 2 mg/kg, po or 1 mg/kg, iv; type: ADME, organism-based; conditions: in vivo, read-out: Vdss
[28] = Drug recovery in fasted bile-duct cannulated Sprague-Dawley rat feces assessed as metabolically unchanged parent compound by measuring radioactivity at 5 mg/kg, po using [3H]-labeled compound measured after 48 hrs; type: ADME, organism-based; conditions: in vivo
[29] = biological target: Voltage-gated inwardly rectifying potassium channel KCNH2 (Homo sapiens, UniProt Q12809); test: Inhibition of human ERG
Voltage-gated inwardly rectifying potassium channel KCNH2, sequence (Q12809 whole entry): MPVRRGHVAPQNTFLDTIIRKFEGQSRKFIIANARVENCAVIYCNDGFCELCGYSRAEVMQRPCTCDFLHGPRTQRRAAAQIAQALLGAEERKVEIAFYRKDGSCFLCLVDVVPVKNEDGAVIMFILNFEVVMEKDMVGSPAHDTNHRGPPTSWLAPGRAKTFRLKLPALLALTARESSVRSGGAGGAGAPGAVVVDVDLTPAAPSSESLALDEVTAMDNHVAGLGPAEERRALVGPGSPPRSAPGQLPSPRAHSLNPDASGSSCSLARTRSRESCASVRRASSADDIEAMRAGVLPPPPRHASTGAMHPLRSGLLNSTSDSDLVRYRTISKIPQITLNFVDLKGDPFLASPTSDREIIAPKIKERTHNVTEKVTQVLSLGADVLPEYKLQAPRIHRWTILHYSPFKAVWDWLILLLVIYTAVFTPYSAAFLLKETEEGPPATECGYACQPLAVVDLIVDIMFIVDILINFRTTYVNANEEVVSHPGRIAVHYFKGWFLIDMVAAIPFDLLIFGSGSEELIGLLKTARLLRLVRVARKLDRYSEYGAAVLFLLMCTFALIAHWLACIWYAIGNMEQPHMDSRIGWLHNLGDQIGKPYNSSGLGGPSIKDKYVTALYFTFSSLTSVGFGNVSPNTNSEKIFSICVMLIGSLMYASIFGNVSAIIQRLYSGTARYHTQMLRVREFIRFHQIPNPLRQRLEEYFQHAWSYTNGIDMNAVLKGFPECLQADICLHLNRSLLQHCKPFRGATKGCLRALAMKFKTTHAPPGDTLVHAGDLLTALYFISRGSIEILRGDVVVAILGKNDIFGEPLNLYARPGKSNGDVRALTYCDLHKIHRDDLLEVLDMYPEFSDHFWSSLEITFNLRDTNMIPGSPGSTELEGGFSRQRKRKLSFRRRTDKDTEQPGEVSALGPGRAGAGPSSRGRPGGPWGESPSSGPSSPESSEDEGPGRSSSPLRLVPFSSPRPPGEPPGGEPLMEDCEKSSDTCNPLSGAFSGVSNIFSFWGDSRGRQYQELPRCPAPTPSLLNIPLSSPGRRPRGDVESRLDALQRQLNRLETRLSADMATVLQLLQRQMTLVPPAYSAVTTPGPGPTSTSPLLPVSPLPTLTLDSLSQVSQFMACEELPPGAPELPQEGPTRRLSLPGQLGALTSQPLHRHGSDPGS

Cytochrome P450 2C9, sequence (P11712 whole entry): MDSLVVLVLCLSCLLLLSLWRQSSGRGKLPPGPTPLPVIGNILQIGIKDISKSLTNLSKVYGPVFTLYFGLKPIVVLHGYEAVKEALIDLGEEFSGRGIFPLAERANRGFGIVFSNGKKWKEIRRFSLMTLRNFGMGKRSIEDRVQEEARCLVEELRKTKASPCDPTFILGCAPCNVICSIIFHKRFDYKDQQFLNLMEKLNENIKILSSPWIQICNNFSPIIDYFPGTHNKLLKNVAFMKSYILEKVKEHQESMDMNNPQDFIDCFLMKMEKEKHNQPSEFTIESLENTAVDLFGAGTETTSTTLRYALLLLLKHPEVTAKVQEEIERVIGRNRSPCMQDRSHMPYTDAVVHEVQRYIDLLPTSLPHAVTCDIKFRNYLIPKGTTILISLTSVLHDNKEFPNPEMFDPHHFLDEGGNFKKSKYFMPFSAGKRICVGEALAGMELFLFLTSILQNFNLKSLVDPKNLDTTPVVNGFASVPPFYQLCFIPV
Cytochrome P450 2C19, sequence (P33261 whole entry): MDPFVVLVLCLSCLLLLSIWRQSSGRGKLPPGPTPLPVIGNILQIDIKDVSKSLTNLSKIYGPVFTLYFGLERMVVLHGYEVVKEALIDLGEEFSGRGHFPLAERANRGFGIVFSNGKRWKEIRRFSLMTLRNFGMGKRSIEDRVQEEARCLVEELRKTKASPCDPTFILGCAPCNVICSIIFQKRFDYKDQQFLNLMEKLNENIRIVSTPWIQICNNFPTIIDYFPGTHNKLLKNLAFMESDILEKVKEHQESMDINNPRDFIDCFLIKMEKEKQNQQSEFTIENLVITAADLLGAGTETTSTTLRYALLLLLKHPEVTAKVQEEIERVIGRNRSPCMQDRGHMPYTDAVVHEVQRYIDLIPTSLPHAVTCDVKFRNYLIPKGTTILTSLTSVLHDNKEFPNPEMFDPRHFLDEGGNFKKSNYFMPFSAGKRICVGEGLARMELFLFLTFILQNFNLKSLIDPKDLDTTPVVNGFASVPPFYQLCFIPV

- IC50 (Cytochrome P450 2C19): > 60 µM
- fraction unbound [1]: 0.005
- half-life [2]: 19 h
- Drug recovery [3]: < 10%
- Cmax [4]: 14 µM
- Vd [5]: 0.1 L/kg
- bioavailability [6]: 36%
- Vd [7]: 0.13 L/kg
- half-life [8]: 9.3 h
- Cmax [9]: 6.8 µM
- metabolised at 1 h, 10 µM [10]: < 10%
- Drug recovery [11]: 12%
- Drug recovery [12]: < 10%
- Drug recovery [13]: 39%
- bioavailability [14]: 71%
- Drug metabolism [17]: Metabolite_Detected
- Drug metabolism [18]: Metabolite_Detected
- Vd [19]: 0.12 L/kg
- metabolised at 1 h, 10 µM [20]: < 10%
- Drug metabolism [21]: Metabolite_Detected
- IC50 (Cytochrome P450 2C9): > 60 µM
- clearance [22]: 0.2 mL/min/kg
- IC50 (Cytochrome P450 2B6): > 60 µM
- clearance [26]: 0.07 mL/min/kg
- Vd [27]: 0.16 L/kg
- Drug recovery [28]: 90%
Compound: COc1ccc(C(NC(=O)c2cnc(-c3cccnn3)nc2O)c2ccc(OC)cc2)cc1
- Activity [15]: 18000 pg/mL
- Activity [16]: 360 pg/mL
- Activity [23]: 1 g/dL
- Activity [24]: 6200 pg/mL
- Activity [25]: 27000 pg/mL
- IC50 [29]: > 30 µM

Reference: ChEMBL document CHEMBL4765235, “Discovery of N-[Bis(4-methoxyphenyl)methyl]-4-hydroxy-2-(pyridazin-3-yl)pyrimidine-5-carboxamide (MK-8617), an Orally Active Pan-Inhibitor of Hypoxia-Inducible Factor Prolyl Hydroxylase 1-3 (HIF PHD1-3) for the Treatment of Anemia” (J Med Chem, 2016)
